ChEMBL document CHEMBL2157935, “Synthesis and properties of cationic 2'-O-[N-(4-aminobutyl)carbamoyl] modified oligonucleotides” (Bioorg Med Chem Lett, 2012)

Experiments:
[1] = tested on: Nucleic Acid; experiment: Binding affinity to RNA 3'-CAUGGCAAGGCC-5' assessed as melting temperature; type: nucleic-acid assay
[2] = tested on: Nucleic Acid; experiment: Binding affinity to RNA 3'-CAUGGGAAGGCC-5' assessed as melting temperature; type: nucleic-acid assay
[3] = tested on: Nucleic Acid; experiment: Binding affinity to RNA 3'-CAUGGUAAGGCC-5' assessed as melting temperature; type: nucleic-acid assay
[4] = tested on: Nucleic Acid; experiment: Binding affinity to RNA 3'-CAUGGAAAGGCC-5' assessed as melting temperature; type: nucleic-acid assay
[5] = tested on: Nucleic Acid; experiment: Binding affinity to RNA 3'-CAUGGAAAGGCC-5' assessed as change in melting temperature; type: nucleic-acid assay
[6] = Chemical stability in presence of snake venom phosphodiesterase at 50 uM and pH 8.4; type: physicochemical; details: buffer
In short: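 Oligonucleotides (50 μM) incubated at 37 °C in 50 mM Tris-HCl (pH 8.5) with 72 mM NaCl, 14 mM MgCl2 and 2.5 × 10^-4 U/ml snake venom phosphodiesterase; hydrolysis followed over time.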

Row | Compound | Tm [1] [°C] | Tm [2] [°C] | Tm [3] [°C] | Tm [4] [°C] | ΔTm [5] [°C] | Stability [6]
1 | CO[C@@H]1[C@H](OP(=O)(O)OC[C@H]2O[C@@H](n3ccc(=O)[nH]c3=O)[C@H](OC)[C@@H]2OP(=O)(O)OC[C@H]2O[C@@H](n3ccc(=O)[nH]c3=O)[C@H](OC)[C@@H]2OP(=O)(O)OC[C@H]2O[C@@H](n3ccc(=O)[nH]c3=O)[C@H](OC)[C@@H]2OP(=O)(O)OC[C@H]2O[C@@H](n3ccc(N)nc3=O)[C@H](OC)[C@@H]2OP(=O)(O)OC[C@H]2O[C@@H](n3ccc(N)nc3=O)[C@H](OC)[C@@H]2OP(=O)(O)OC[C@H]2O[C@@H](n3cnc4c(=O)[nH]c(N)nc43)[C@H](OC)[C@@H]2OP(=O)(O)OC[C@H]2O[C@@H](n3cnc4c(=O)[nH]c(N)nc43)[C@H](OC)[C@@H]2O)[C@@H](COP(=O)(O)O[C@H]2[C@@H](OC)[C@H](n3ccc(N)nc3=O)O[C@@H]2COP(=O)(O)O[C@H]2[C@@H](OC)[C@H](n3cnc4c(N)ncnc43)O[C@@H]2COP(=O)(O)O[C@H]2[C@@H](OC)[C@H](n3ccc(=O)[nH]c3=O)O[C@@H]2COP(=O)(O)O[C@H]2[C@@H](OC)[C@H](n3cnc4c(=O)[nH]c(N)nc43)O[C@@H]2CO)O[C@H]1n1ccc(N)nc1=O | 57 | 63 | 58 |  |  | 
2 | CO[C@@H]1[C@H](OP(=O)(O)OC[C@H]2O[C@@H](n3ccc(=O)[nH]c3=O)[C@H](OC(N)=O)[C@@H]2OP(=O)(O)OC[C@H]2O[C@@H](n3ccc(=O)[nH]c3=O)[C@H](OC)[C@@H]2OP(=O)(O)OC[C@H]2O[C@@H](n3ccc(=O)[nH]c3=O)[C@H](OC(N)=O)[C@@H]2OP(=O)(O)OC[C@H]2O[C@@H](n3ccc(N)nc3=O)[C@H](OC)[C@@H]2OP(=O)(O)OC[C@H]2O[C@@H](n3ccc(N)nc3=O)[C@H](OC)[C@@H]2OP(=O)(O)OC[C@H]2O[C@@H](n3cnc4c(=O)[nH]c(N)nc43)[C@H](OC)[C@@H]2OP(=O)(O)OC[C@H]2O[C@@H](n3cnc4c(=O)[nH]c(N)nc43)[C@H](OC)[C@@H]2O)[C@@H](COP(=O)(O)O[C@H]2[C@@H](OC)[C@H](n3ccc(N)nc3=O)O[C@@H]2COP(=O)(O)O[C@H]2[C@@H](OC)[C@H](n3cnc4c(N)ncnc43)O[C@@H]2COP(=O)(O)O[C@H]2[C@@H](OC)[C@H](n3ccc(=O)[nH]c3=O)O[C@@H]2COP(=O)(O)O[C@H]2[C@@H](OC)[C@H](n3cnc4c(=O)[nH]c(N)nc43)O[C@@H]2CO)O[C@H]1n1ccc(N)nc1=O |  |  |  | 43 |  | 
3 | CO[C@@H]1[C@H](OP(=O)(O)OC[C@H]2O[C@@H](n3ccc(=O)[nH]c3=O)[C@H](OC)[C@@H]2OP(=O)(O)OC[C@H]2O[C@@H](n3ccc(=O)[nH]c3=O)[C@H](OC)[C@@H]2OP(=O)(O)OC[C@H]2O[C@@H](n3ccc(=O)[nH]c3=O)[C@H](OC(=O)NCCCCN)[C@@H]2OP(=O)(O)OC[C@H]2O[C@@H](n3ccc(N)nc3=O)[C@H](OC)[C@@H]2OP(=O)(O)OC[C@H]2O[C@@H](n3ccc(N)nc3=O)[C@H](OC)[C@@H]2OP(=O)(O)OC[C@H]2O[C@@H](n3cnc4c(=O)[nH]c(N)nc43)[C@H](OC)[C@@H]2OP(=O)(O)OC[C@H]2O[C@@H](n3cnc4c(=O)[nH]c(N)nc43)[C@H](OC)[C@@H]2O)[C@@H](COP(=O)(O)O[C@H]2[C@@H](OC)[C@H](n3ccc(N)nc3=O)O[C@@H]2COP(=O)(O)O[C@H]2[C@@H](OC)[C@H](n3cnc4c(N)ncnc43)O[C@@H]2COP(=O)(O)O[C@H]2[C@@H](OC(=O)NCCCCN)[C@H](n3ccc(=O)[nH]c3=O)O[C@@H]2COP(=O)(O)O[C@H]2[C@@H](OC)[C@H](n3cnc4c(=O)[nH]c(N)nc43)O[C@@H]2CO)O[C@H]1n1ccc(N)nc1=O |  |  |  | 61 | 14 | 
4 | CO[C@@H]1[C@H](OP(=O)(O)OC[C@H]2O[C@@H](n3ccc(=O)[nH]c3=O)[C@H](OC(=O)NCCCCN)[C@@H]2OP(=O)(O)OC[C@H]2O[C@@H](n3ccc(=O)[nH]c3=O)[C@H](OC)[C@@H]2OP(=O)(O)OC[C@H]2O[C@@H](n3ccc(=O)[nH]c3=O)[C@H](OC)[C@@H]2OP(=O)(O)OC[C@H]2O[C@@H](n3ccc(N)nc3=O)[C@H](OC)[C@@H]2OP(=O)(O)OC[C@H]2O[C@@H](n3ccc(N)nc3=O)[C@H](OC)[C@@H]2OP(=O)(O)OC[C@H]2O[C@@H](n3cnc4c(=O)[nH]c(N)nc43)[C@H](OC)[C@@H]2OP(=O)(O)OC[C@H]2O[C@@H](n3cnc4c(=O)[nH]c(N)nc43)[C@H](OC)[C@@H]2O)[C@@H](COP(=O)(O)O[C@H]2[C@@H](OC)[C@H](n3ccc(N)nc3=O)O[C@@H]2COP(=O)(O)O[C@H]2[C@@H](OC)[C@H](n3cnc4c(N)ncnc43)O[C@@H]2COP(=O)(O)O[C@H]2[C@@H](OC)[C@H](n3ccc(=O)[nH]c3=O)O[C@@H]2COP(=O)(O)O[C@H]2[C@@H](OC)[C@H](n3cnc4c(=O)[nH]c(N)nc43)O[C@@H]2CO)O[C@H]1n1ccc(N)nc1=O | 57 | 68 | 59 | 69 | 4 | 
5 | Cc1cn([C@H]2C[C@H](O)[C@@H](COP(=O)(O)O[C@H]3[C@@H](OC(=O)NCCCCN)[C@H](n4ccc(=O)[nH]c4=O)O[C@@H]3COP(=O)(O)O[C@H]3[C@@H](OC(=O)NCCCCN)[C@H](n4ccc(=O)[nH]c4=O)O[C@@H]3CO)O2)c(=O)[nH]c1=O |  |  |  |  |  | Stable
6 | CO[C@@H]1[C@H](OP(=O)(O)OC[C@H]2O[C@@H](n3ccc(=O)[nH]c3=O)[C@H](OC)[C@@H]2OP(=O)(O)OC[C@H]2O[C@@H](n3ccc(=O)[nH]c3=O)[C@H](OC)[C@@H]2OP(=O)(O)OC[C@H]2O[C@@H](n3ccc(=O)[nH]c3=O)[C@H](OC(N)=O)[C@@H]2OP(=O)(O)OC[C@H]2O[C@@H](n3ccc(N)nc3=O)[C@H](OC)[C@@H]2OP(=O)(O)OC[C@H]2O[C@@H](n3ccc(N)nc3=O)[C@H](OC)[C@@H]2OP(=O)(O)OC[C@H]2O[C@@H](n3cnc4c(=O)[nH]c(N)nc43)[C@H](OC)[C@@H]2OP(=O)(O)OC[C@H]2O[C@@H](n3cnc4c(=O)[nH]c(N)nc43)[C@H](OC)[C@@H]2O)[C@@H](COP(=O)(O)O[C@H]2[C@@H](OC)[C@H](n3ccc(N)nc3=O)O[C@@H]2COP(=O)(O)O[C@H]2[C@@H](OC)[C@H](n3cnc4c(N)ncnc43)O[C@@H]2COP(=O)(O)O[C@H]2[C@@H](OC(N)=O)[C@H](n3ccc(=O)[nH]c3=O)O[C@@H]2COP(=O)(O)O[C@H]2[C@@H](OC)[C@H](n3cnc4c(=O)[nH]c(N)nc43)O[C@@H]2CO)O[C@H]1n1ccc(N)nc1=O |  |  |  | 47 |  | 
7 | CO[C@@H]1[C@H](OP(=O)(O)OC[C@H]2O[C@@H](n3ccc(=O)[nH]c3=O)[C@H](OC(=O)NCCCCN)[C@@H]2OP(=O)(O)OC[C@H]2O[C@@H](n3ccc(=O)[nH]c3=O)[C@H](OC)[C@@H]2OP(=O)(O)OC[C@H]2O[C@@H](n3ccc(=O)[nH]c3=O)[C@H](OC(=O)NCCCCN)[C@@H]2OP(=O)(O)OC[C@H]2O[C@@H](n3ccc(N)nc3=O)[C@H](OC)[C@@H]2OP(=O)(O)OC[C@H]2O[C@@H](n3ccc(N)nc3=O)[C@H](OC)[C@@H]2OP(=O)(O)OC[C@H]2O[C@@H](n3cnc4c(=O)[nH]c(N)nc43)[C@H](OC)[C@@H]2OP(=O)(O)OC[C@H]2O[C@@H](n3cnc4c(=O)[nH]c(N)nc43)[C@H](OC)[C@@H]2O)[C@@H](COP(=O)(O)O[C@H]2[C@@H](OC)[C@H](n3ccc(N)nc3=O)O[C@@H]2COP(=O)(O)O[C@H]2[C@@H](OC)[C@H](n3cnc4c(N)ncnc43)O[C@@H]2COP(=O)(O)O[C@H]2[C@@H](OC)[C@H](n3ccc(=O)[nH]c3=O)O[C@@H]2COP(=O)(O)O[C@H]2[C@@H](OC)[C@H](n3cnc4c(=O)[nH]c(N)nc43)O[C@@H]2CO)O[C@H]1n1ccc(N)nc1=O |  |  |  | 61 | 18 | 
